pIC50, pKd: −log10 of the molar value. One block for each compound: values may come before it.
Tests used:
PKN3 [1] = target: T1, PKN3 (Homo sapiens, UniProt Q6P5Z2); experiment: split-luciferase binding assay
NLK = details: read-out: Kd NLK; DiscoverX KinomeSCAN, prior annotation of PKIS2; cited from earlier work
[2] = system: kinases in lysates of SUM159 cells; experiment: MIB-MS kinome profiling; type: binding; details: 1 μM; for kinases on which activity was detected: threshold 5-fold change
ACVR1 = details: read-out: ACVR1 Kd; DiscoverX profiling; cited from earlier work
human kinome = details: at 1 μM, across the human kinome; cited from earlier work
PKN3 [3] = target: T1, PKN3; experiment: PKN3 NanoBRET in-cell target engagement; type: cell-based
Procedure, shortened: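 Full-length PKN3 with N-terminal NanoLuc (Gly-Ser-Ser-Gly linker) transiently expressed in HEK-293 cells for 20-30 hr at 37°C/5% CO2. Cells in Opti-MEM at 2 x 10^4/well are equilibrated 2 h with tracer K-5 (1000 nM final) and test compound. NanoBRET substrate and extracellular NanoLuc inhibitor are added, and donor/acceptor luminescence is read. IC50 comes from a variable-slope fit, normalised to controls when needed.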

GAK [4] = details: read-out: GAK activity in cells IC50; GAK NanoBRET; cited from earlier work
GAK [5] = experiment: GAK FRET binding; details: compared to 14
GAK [6] = experiment: GAK NanoBRET; type: cell-based; details: NanoBRET GAK vs PKN3
[7] = PKN3 IC50, SLCA assay (n=2), 8-point dose response

T1 sequence (Q6P5Z2 whole entry): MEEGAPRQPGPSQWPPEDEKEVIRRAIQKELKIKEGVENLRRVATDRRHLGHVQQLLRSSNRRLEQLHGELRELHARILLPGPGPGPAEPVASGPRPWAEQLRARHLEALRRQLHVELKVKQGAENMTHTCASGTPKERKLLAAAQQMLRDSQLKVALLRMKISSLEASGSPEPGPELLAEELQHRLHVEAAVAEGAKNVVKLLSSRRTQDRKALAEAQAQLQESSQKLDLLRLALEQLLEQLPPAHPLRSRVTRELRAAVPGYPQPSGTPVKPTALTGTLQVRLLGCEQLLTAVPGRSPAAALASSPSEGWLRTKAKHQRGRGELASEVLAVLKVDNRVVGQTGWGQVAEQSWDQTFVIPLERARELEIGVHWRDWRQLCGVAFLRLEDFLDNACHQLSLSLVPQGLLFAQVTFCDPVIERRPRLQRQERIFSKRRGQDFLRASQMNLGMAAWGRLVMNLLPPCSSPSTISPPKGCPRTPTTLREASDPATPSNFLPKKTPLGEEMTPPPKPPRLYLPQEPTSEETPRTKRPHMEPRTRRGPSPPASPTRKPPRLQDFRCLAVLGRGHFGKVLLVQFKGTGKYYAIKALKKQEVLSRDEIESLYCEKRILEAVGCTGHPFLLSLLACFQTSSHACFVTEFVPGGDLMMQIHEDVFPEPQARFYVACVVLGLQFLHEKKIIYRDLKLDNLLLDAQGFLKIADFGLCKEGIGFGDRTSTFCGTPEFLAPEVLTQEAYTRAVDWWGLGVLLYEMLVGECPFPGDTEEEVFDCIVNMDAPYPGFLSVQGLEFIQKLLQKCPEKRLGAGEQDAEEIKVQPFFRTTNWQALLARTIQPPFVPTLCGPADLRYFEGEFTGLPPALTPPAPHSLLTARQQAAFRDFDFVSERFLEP

pIC50 (PKN3 [1]; [7]): 4.36
Structure (SMILES): CNC(=O)CN1CCC(Oc2cc3c(Nc4cccc(Cl)c4F)ncnc3cc2OC)CC1 [Sapitinib]

pIC50 (PKN3 [1]; [7]): 6.62
Structure (SMILES): COc1cc2c(Nc3ccc(Cl)c(Cl)c3F)ncnc2cc1OC[C@@H]1C[C@@H]2CN(C)C[C@@H]2C1 [Tesevatinib]

pIC50 (PKN3 [1]; [7]): 6.27
Structure (SMILES): COc1cc2c(Nc3ccc(Br)cc3F)ncnc2cc1OCC1CCN(C)CC1 [Vandetanib]

Second part, the compound before the results:

Structure (SMILES): COc1cc2nccc(Oc3ccc(NC(=O)C4(C(=O)Nc5ccc(F)cc5)CC4)cc3)c2cc1OC [Cabozantinib]
pIC50 (PKN3 [1]; [7]): 4.38

Structure (SMILES): COc1cc(Nc2ccnc3ccc(C(F)(F)F)cc23)cc(OC)c1OC [Compound 2]
pKd (NLK): > 6.00
kinome profile [2]: narrow spectrum
kinases on which activity was detected [2]: GAK and RIPK2
pKd (ACVR1): 6.66

Structure (SMILES): COc1cc(Nc2ccnc3cc(-c4ccncc4)ccc23)cc(OC)c1OC [Compound 3]
pIC50 (PKN3 [1]; PKN3 IC50, SLCA assay): 8.05
number of kinases inhibited >90% (human kinome): > 18 kinases

Structure (SMILES): COc1cc(Nc2ccnc3cc(I)ccc23)cc(OC)c1OC [Compound 16, 7-iodo-N-(3,4,5-trimethoxyphenyl)quinolin-4-amine]
pIC50 (PKN3 [3]): 5.89
drop off in activity from cell free SLCA assay to NanoBRET (PKN3 [3]; PKN3): ~100 fold
pIC50 (GAK [4]): 7.13
decrease in GAK activity (GAK [5]): 3 fold
kinome profile [2]: narrow spectrum
kinases on which activity was detected [2]: PKN3, NLK, GAK, AVCR1 and RIPK2
more potent on GAK than PKN3 in cells (GAK [6]): 17 fold

Structure (SMILES): CS(=O)(=O)CCNCc1ccc(-c2ccc3ncnc(Nc4ccc(OCc5cccc(F)c5)c(Cl)c4)c3c2)o1 [Lapatinib]
pIC50 (PKN3 [1]; [7]): 5.23
PKN3 binding, in words (PKN3 [1]; SLCA assay): moderate activity

From PMC9233141 (ChemMedChem, 2022)
